# Published values pooled from the literature.
# Compare with care: the assays were run in different laboratories.
# Target: Serine/threonine-protein kinase Nek4 (NEK4, Homo sapiens, UniProt P51957)
Compound,effect on,mode,method,tested at,quantity,result
Cn1cc(-c2cccc(N3CCc4c(sc5c4CC(C)(C)C5)C3=O)c2CO)cc(Nc2ccncn2)c1=O,enzyme activity,inhibitor,,1 µM,inhibition,2%
Cn1cncc1[C@@](O)(COc1ccc(C#N)cc1-c1ccc(OC(F)(F)F)cc1)c1ccc(C#N)cc1,cell-free assay,,competition with immobilised ligand,1 µM,remaining binding,90%
Cc1nn(C)cc1-c1nc2c(N3CCN(Cc4ccc(Cl)cc4)CC3)c(Cl)cnc2[nH]1,binding,,competition with immobilised ligand,1 µM,remaining binding,82%
CC(C)(C)c1cc(C=C(C#N)C#N)cc(Br)c1O,enzyme activity,inhibitor,,0.5 µM,remaining activity,93.7%
COc1cc(Nc2ncc(F)c(Nc3ccc4c(n3)NC(=O)C(C)(C)O4)n2)cc(OC)c1OC,binding,,competition with immobilised ligand,10 µM,inhibition,91%
N#CC1(c2ccccn2)CCN(Cc2cc(C(=O)O)c(=O)n3ccccc23)CC1,cell-free assay,,competition with immobilised ligand,1 µM,remaining binding,100%
Cn1cc(-c2cc(F)cc(N3CCn4c(cc5c4CCCC5)C3=O)c2CO)cc(Nc2ccc(N3CCN(C4COC4)CC3)cn2)c1=O,enzyme activity,inhibitor,,0.1 µM,inhibition,9%
Nc1ncc(-c2nc(N3CCOCC3)nc(N3CCOCC3)n2)c(C(F)F)n1,binding,,competition with immobilised ligand,10 µM,remaining binding,75%
O=c1[nH]c2ccccc2n1C1CCN(Cc2ccc(-c3[nH]c4cc5ncnc5cc4nc3-c3ccccc3)cc2)CC1,cell-free assay,,,0.5 µM,remaining signal,106%
COc1ncccc1-c1cnn2ccc(N3CCN(C(=O)OC(C)C)CC3)nc12,binding,,competition with immobilised ligand,1 µM,remaining binding,87%
